In ChEMBL document CHEMBL1137574, “Synthesis and structure-activity relationship for a novel class of potent and selective carbamate-based inhibitors of hormone selective lipase with acute in vivo antilipolytic effects” (J Med Chem, 2007):

How the values were obtained:
Hormone-sensitive lipase = biological target: T1, Hormone-sensitive lipase (Homo sapiens, UniProt Q05469); assay: Inhibition of recombinant human hormone-sensitive lipase
T1 sequence (Q05469 whole entry): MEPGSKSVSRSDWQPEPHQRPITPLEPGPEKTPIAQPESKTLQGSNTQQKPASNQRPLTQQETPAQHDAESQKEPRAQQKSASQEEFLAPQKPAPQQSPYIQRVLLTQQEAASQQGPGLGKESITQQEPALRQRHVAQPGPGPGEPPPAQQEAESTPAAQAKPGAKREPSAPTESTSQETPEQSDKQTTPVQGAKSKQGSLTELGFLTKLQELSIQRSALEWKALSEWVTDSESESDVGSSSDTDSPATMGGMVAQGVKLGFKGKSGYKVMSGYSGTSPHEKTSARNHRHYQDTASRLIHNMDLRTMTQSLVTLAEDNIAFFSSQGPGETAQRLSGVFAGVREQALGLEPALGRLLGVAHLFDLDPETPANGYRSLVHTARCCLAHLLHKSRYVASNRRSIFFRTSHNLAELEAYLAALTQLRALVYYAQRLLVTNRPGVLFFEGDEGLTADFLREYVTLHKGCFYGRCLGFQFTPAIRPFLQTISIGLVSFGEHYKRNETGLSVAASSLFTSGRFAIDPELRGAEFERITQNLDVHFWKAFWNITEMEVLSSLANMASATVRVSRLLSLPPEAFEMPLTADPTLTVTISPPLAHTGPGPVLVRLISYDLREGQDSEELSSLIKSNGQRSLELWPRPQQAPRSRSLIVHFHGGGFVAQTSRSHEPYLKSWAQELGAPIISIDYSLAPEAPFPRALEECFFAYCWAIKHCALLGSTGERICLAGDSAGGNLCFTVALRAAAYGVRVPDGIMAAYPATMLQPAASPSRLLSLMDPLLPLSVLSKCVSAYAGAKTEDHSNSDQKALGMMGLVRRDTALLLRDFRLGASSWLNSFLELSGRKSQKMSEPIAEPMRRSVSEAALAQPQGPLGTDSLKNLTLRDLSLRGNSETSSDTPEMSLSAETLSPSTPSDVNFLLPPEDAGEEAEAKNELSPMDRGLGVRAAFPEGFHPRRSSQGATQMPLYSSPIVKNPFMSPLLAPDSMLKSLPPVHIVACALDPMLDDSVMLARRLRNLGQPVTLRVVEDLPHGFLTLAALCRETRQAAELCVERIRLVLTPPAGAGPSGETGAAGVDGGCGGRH

Acetylcholinesterase = Acetylcholinesterase (Homo sapiens, UniProt P22303); assay: Inhibition of acetylcholine esterase
Acetylcholinesterase, sequence (P22303 whole entry): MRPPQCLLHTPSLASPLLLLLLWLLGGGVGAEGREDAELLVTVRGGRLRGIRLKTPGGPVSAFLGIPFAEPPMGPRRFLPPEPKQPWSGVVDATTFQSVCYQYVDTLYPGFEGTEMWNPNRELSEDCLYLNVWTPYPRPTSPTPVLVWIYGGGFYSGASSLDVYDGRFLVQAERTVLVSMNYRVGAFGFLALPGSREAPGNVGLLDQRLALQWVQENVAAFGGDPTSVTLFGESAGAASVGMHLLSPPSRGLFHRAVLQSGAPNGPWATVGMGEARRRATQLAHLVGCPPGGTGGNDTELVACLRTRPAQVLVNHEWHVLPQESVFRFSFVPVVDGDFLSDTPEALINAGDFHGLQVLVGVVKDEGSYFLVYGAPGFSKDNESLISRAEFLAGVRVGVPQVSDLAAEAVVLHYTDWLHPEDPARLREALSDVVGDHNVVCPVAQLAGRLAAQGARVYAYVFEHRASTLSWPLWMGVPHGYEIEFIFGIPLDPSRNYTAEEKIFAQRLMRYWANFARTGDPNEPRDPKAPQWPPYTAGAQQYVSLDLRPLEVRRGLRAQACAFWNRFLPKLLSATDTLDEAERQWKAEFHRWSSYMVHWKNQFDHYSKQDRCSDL
In short: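 Acetylcholinesterase activity measured with acetylthiocholine substrate. Inhibitor at six concentrations in 5-fold steps from a maximum of 100 µM, duplicate measurements averaged. IC50 from variable-slope sigmoidal dose-response fit.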

Cholinesterase = Cholinesterase (Homo sapiens, UniProt P06276); assay: Inhibition of butyrylcholine esterase
Cholinesterase, sequence (P06276 whole entry): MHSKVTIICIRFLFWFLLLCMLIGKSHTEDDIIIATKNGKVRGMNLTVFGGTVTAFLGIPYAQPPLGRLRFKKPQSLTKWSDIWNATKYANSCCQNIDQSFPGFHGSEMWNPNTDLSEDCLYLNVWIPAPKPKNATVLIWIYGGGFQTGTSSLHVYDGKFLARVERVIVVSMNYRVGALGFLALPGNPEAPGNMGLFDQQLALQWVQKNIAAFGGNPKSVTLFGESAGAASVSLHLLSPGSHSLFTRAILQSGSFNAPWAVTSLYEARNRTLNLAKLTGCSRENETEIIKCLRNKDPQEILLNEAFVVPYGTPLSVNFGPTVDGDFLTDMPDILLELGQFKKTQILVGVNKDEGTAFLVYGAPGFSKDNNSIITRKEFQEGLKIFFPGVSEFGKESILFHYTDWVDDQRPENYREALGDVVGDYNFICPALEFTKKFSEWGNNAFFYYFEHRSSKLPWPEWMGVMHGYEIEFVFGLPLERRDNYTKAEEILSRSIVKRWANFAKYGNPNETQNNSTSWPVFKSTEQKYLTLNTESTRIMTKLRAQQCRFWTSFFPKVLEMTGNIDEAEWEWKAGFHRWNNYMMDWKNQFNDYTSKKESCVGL

[1] = Cmax in Sprague-Dawley rat at 1.2 mg/kg, iv and […] mg/kg, po; type: ADME, organism-based; conditions: in vivo, 2.4 mg/kg
[2] = Clearance in Sprague-Dawley rat at 1.2 mg/kg, iv and […] mg/kg, po; type: ADME, organism-based; conditions: in vivo
[3] = Oral bioavailability in Sprague-Dawley rat at 2.4 mg/kg, po; type: ADME, organism-based; conditions: in vivo
In short: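 Male Sprague-Dawley rats, 12 weeks old, dosed by oral gavage and i.v. in 10% hydroxypropyl cyclodextrin in phosphate buffer pH 7.0, with one rat per time point. Plasma was diluted 1:1 in 10% methanol, centrifuged and quantified by turbulent-flow chromatography–tandem MS against plasma calibration curves (10-3000 ng/mL).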

Rattus norvegicus = assay: Reduction of glycerol in Sprague-Dawley rat at 10 mg/kg, po; type: ADME, organism-based; design: dose 10 mg/kg, route oral; scale not given: the % may be the effect or the level left; conditions: in vivo
In short: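 Male Sprague-Dawley rats, 12 weeks old, fasted overnight; single 10 mg/kg p.o. dose (n = 4 per group; vehicle n = 8). Orbital plexus blood under isoflurane taken at baseline (0.5 h predose) and 1, 3 and 5 h postdose into EDTA tubes with 0.1% NaF. Plasma glycerol measured on an automated analyzer as the antilipolytic endpoint.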

Cytochrome P450 1A2 = biological target: T2, Cytochrome P450 1A2 (Homo sapiens, UniProt P05177); assay: Inhibition of CYP1A2 in human liver microsome; type: ADME; conditions: microsomes
T2 sequence (P05177 whole entry): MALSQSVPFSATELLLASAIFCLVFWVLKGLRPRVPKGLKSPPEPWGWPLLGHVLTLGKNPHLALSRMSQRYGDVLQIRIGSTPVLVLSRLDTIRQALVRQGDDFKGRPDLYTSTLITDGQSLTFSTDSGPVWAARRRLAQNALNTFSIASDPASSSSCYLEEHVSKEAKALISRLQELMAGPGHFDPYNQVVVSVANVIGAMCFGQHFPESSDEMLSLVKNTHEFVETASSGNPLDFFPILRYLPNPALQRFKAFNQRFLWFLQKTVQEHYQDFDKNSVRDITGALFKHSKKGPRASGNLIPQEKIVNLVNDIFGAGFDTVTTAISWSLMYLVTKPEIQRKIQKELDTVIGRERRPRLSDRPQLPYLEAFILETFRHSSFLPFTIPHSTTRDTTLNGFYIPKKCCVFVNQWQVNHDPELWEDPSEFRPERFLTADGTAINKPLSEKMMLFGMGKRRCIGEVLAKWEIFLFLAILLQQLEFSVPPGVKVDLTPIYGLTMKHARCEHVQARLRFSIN
In short: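 Pooled human liver microsomes (0.1 mg, ≥15 donors) incubated 10 min at 37 °C with 1 mM NADPH and test compound at 20 µM, in triplicate. Substrates at Km: CYP1A2, 14C-phenacetin 40 µM; CYP2D6, 14C-dextromethorphan 3 µM. Conversion read by charcoal extraction then scintillation counting of the supernatant.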

[4] = Cmax in Sprague-Dawley rat at 1.1 mg/kg, iv and 2 mg/kg, po; type: ADME, organism-based; conditions: in vivo
In short: (§1)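 Rat PK study, one rat per time point. Dosed i.v. and p.o. by gavage in 10% hydroxypropyl cyclodextrin in phosphate buffer pH 7.0; one compound was given in 20% Tween 80 plus 5% glucose in phosphate buffer pH 7.0. Plasma was diluted 1:1 with 10% methanol and centrifuged, then quantified by turbulent-flow chromatography–MS/MS against plasma calibration curves spanning 10-3000 ng/mL.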

[5] = Clearance in Sprague-Dawley rat at 1.1 mg/kg, iv and 2.2 mg/kg, po; type: ADME, organism-based; conditions: in vivo; in short: as §1
[6] = Oral bioavailability in Sprague-Dawley rat at 2.2 mg/kg, po; type: ADME, organism-based; conditions: in vivo; in short: as §1

Row | Structure (SMILES) | IC50 (Hormone-sensitive lipase) | IC50 (Acetylcholinesterase) | IC50 (Cholinesterase) | Cmax [1] | clearance [2] | bioavailability [3] | Activity (Rattus norvegicus) | Activity (Cytochrome P450 1A2) | Cmax [4] | clearance [5] | bioavailability [6]
1 | O=C(Oc1ccc(Oc2ccc(C(F)(F)F)cn2)cc1)N1CCC(O)CC1 | 500 nM | > 50000 nM | > 50000 nM | 1220 ng/mL | 9 mL/min/kg | 56% | 42% | Not Active |  |  | 
2 | O=C(Oc1ccc(Oc2ccc(C(F)(F)F)cn2)cc1)N1CCC(CO)CC1 | 110 nM |  | > 50000 nM |  |  |  | 59% | Not Active | 60 ng/mL | 46 mL/min/kg | 10%
